Tests used:
[1] = Partition coefficient (logP); conditions: octanol/water
[2] = target: Gag-Pol polyprotein (Woolly monkey sarcoma virus) (UniProt P03359); experiment: Inhibition of simian sarcoma virus reverse transcriptase
Outline: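 SSV-1 RNA-dependent DNA polymerase purified from tissue culture fluid of 71 AP1 cells. 50 µL reaction containing 20% glycerol, 1 mM DTT, BSA, Tris-HCl pH 7.5, MnCl2, KCl, NaF, [3H]dGTP and poly(2'-O-methylC)·d(pG)12-18. Compound in Me2SO is mixed with enzyme on ice for 10 min before the cocktail is added, then incubated 45 min at 37 °C. Radioactivity in product; 50% inhibitory concentration from triplicate dose–response curves spanning 10^-3 to 10^-7 M.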

DNA polymerase beta = DNA polymerase beta (Mus musculus, UniProt Q8K409); experiment: Ability to inhibit mouse beta DNA polymerase
Outline: (§1)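 Enzyme in 50% glycerol, 1 mM dithiothreitol, 0.5 M KCl and 50 mM Tris-HCl pH 7.5 was premixed with inhibitor in 100% Me2SO and held on ice 10 min. Cocktail (MnCl2, KCl, NaF, BSA, [3H]dGTP, poly(2'-O-methylcytidylic acid)·d(pG)12-18) was then added. Incubation was 45 min at 37 °C.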

[3] = target: DNA polymerase beta (Mus musculus) (UniProt Q8K409); experiment: The logarithm of the reciprocal of the concentration which produces 50% inhibition of mammalian beta DNA polymerase.
Outline: (§2)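 Mammalian α or β DNA polymerase in 100 µL reaction: enzyme in 50% glycerol, 1 mM DTT, 0.5 M KCl, Tris-HCl pH 7.5; Me2SO compound; cocktail with MnCl2, NaF, [3H]dGTP, poly(2'-O-methylC)·d(pG)12-18 template. Compound added first, then enzyme, then cocktail; 45 min at 37 °C. Product radioactivity, background-corrected against Me2SO controls; 50% concentration from triplicate five-dose curves, 10^-3–10^-7 M, expressed as log(1/C).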

[4] = Ability to inhibit mouse alpha DNA polymerase; outline: as §1
[5] = The logarithm of the reciprocal of the concentration which produces 50% inhibition of mammalian alpha DNA polymerase.; outline: as §2
Gag-Pol polyprotein = Gag-Pol polyprotein (Woolly monkey sarcoma virus, UniProt P03359); experiment: Ability to inhibit simian sarcoma virus reverse transcriptase
Outline: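 Purified SSV-1 RNA-dependent DNA polymerase from 71 AP1 culture fluids, in 20% glycerol, 1 mM dithiothreitol, 1 mg/mL BSA and 50 mM Tris-HCl pH 7.5, was held 10 min on ice with inhibitor in Me2SO. Mn2+/[3H]dGTP cocktail with poly(2'-O-methylcytidylic acid)·d(pG)12-18 template was added, then 45 min at 37 °C. Background-corrected triplicate dose series; the 50% inhibition concentration was extrapolated.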

Sequence of Gag-Pol polyprotein (P03359 642-1310 limits assumed): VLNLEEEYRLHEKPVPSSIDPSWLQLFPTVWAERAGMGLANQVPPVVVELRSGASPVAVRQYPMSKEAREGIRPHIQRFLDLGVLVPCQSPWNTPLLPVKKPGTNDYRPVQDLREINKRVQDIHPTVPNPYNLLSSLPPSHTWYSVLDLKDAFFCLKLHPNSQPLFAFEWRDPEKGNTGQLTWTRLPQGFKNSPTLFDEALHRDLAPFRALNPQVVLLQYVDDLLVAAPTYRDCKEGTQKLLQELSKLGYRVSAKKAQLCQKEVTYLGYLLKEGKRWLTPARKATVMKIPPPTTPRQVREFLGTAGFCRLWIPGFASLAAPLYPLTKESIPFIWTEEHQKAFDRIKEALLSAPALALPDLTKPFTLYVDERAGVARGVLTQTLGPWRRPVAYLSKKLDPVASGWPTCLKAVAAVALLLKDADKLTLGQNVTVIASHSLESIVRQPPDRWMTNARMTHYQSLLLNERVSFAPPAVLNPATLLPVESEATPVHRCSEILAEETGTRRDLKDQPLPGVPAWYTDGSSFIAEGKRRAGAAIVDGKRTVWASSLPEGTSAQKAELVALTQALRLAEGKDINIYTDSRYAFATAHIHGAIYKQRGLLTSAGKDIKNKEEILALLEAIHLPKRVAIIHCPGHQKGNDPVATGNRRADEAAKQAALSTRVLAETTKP
Sequence of Gag-Pol polyprotein (Woolly monkey sarcoma virus) (P03359 whole entry): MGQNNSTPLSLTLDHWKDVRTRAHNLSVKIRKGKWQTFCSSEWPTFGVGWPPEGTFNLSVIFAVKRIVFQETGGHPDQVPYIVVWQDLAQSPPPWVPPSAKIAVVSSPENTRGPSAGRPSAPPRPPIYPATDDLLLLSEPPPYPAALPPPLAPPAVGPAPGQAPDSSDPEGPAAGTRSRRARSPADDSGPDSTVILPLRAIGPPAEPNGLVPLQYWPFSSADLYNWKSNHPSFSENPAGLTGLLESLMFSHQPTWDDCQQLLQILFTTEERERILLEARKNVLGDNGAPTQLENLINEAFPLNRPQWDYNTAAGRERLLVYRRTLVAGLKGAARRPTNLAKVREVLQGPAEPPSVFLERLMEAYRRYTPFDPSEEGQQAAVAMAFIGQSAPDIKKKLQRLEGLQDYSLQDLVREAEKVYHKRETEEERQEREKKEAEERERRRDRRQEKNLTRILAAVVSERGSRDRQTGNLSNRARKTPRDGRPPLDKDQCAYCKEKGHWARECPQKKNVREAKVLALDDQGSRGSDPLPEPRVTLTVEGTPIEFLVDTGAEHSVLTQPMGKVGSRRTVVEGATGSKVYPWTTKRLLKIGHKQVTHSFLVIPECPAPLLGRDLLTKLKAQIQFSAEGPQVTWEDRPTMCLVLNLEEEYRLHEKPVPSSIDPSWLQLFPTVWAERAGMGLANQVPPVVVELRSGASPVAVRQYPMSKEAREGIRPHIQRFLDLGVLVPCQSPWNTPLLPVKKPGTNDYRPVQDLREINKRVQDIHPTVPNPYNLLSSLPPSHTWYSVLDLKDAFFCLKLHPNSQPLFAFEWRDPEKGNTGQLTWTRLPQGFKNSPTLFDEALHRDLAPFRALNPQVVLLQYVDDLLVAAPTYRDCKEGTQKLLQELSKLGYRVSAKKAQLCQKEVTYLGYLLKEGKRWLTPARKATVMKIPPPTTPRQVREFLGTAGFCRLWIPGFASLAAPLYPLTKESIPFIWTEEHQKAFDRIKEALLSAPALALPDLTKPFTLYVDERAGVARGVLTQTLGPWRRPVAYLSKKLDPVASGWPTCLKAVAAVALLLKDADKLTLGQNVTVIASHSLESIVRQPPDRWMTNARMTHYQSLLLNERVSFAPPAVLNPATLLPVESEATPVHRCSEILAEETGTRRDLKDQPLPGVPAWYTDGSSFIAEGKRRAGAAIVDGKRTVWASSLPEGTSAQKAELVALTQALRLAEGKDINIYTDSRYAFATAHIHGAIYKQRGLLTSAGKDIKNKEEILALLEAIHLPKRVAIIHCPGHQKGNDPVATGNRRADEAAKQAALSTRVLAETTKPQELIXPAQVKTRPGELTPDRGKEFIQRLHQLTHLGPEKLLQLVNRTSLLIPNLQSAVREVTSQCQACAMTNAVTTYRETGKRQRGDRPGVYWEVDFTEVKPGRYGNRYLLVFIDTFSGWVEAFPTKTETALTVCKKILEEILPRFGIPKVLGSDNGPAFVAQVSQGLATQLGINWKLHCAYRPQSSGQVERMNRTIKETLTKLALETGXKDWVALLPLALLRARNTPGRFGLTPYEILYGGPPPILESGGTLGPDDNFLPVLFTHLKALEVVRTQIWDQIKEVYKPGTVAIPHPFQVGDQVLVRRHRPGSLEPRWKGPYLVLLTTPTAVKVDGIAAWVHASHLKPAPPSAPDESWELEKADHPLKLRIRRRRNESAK

| Compound | logP ([1]; logP) | Log 1/C [2] | Log 1/C [3] | IC50 [4] [M l-1] | Log 1/C [5] | IC50 (Gag-Pol polyprotein; read-out: IC50) [µM] | further results |
| --- | --- | --- | --- | --- | --- | --- | --- |
| NN1CCNCC1 | -0.29 | – | – | – | – | – | – |
| CCCCCCN(CCCCCC)/N=C/c1cc2c3c4c(C)c(O)c2c(O)c1NC(=O)/C(C)=C\C=C\C(C)C(O)C(C)C(O)C(C)C(OC(C)=O)C(C)C(OC)/C=C/OC(C)(O4)C3=O (stereo unspecified) | 3.51 | – | – | – | – | – | – |
| COC1/C=C/OC2(C)Oc3c(C)c(O)c4c(O)c(c(/C=N/N5CCN(N)CC5)cc4c3C2=O)NC(=O)/C(C)=C\C=C\C(C)C(O)C(C)C(O)C(C)C(OC(C)=O)C1C (stereo unspecified) | 2 | 4.6 | 4.8 | 0.000165 | 3.78 | 25 | IC50 (DNA polymerase beta; read-out: IC50): 16 µM |
| COC1/C=C/OC2(C)Oc3c(C)c(O)c4c(O)c(c(/C=N/N5CCNCC5)cc4c3C2=O)NC(=O)/C(C)=C\C=C\C(C)C(O)C(C)C(O)C(C)C(OC(C)=O)C1C (stereo unspecified) | 1.12 | – | – | – | – | – | – |
| COC1/C=C/OC2(C)Oc3c(C)c(O)c4c(O)c(c(/C=N/N5CCCCCCCCCCCC5)cc4c3C2=O)NC(=O)/C(C)=C\C=C\C(C)C(O)C(C)C(O)C(C)C(OC(C)=O)C1C (stereo in doubt; 17) [listing 1 of 2 here] | 4.75 | – | – | 0.000024 | – | 3.3 | IC50 (DNA polymerase beta; read-out: IC50): 19 µM |
| CCN(CC)Cc1cc2c3c4c(C)c(O)c2c(O)c1NC(=O)/C(C)=C\C=C\C(C)C(O)C(C)C(O)C(C)C(OC(C)=O)C(C)C(OC)/C=C/OC(C)(O4)C3=O (stereo unspecified) | 1.55 | 4.4 | 3 | 0.001 | 3 | 40 | IC50 (DNA polymerase beta): 0.0011 M l-1 |
| COC1/C=C/OC2(C)Oc3c(C)c(O)c4c(O)c(c(/C=N/N5CCCCCCCCCCCC5)cc4c3C2=O)NC(=O)/C(C)=C\C=C\C(C)C(O)C(C)C(O)C(C)C(OC(C)=O)C1C (stereo in doubt; 17) [listing 2 of 2 here] | – | 5.48 | 4.72 | – | 4.62 | – | – |
| COC1/C=C/OC2(C)Oc3c(C)c(O)c4c(O)c(c(C=O)cc4c3C2=O)NC(=O)/C(C)=C\C=C\C(C)C(O)C(C)C(O)C(C)C(OC(C)=O)C1C (stereo unspecified) | 0.13 | 2.99 | 2.99 | 0.000102 | 2.99 | 17 | IC50 (DNA polymerase beta): 0.000104 M l-1 |
| COC1/C=C/OC2(C)Oc3c(C)c(O)c4c(O)c(c(/C=N/N5CCCCCCC5)cc4c3C2=O)NC(=O)/C(C)=C\C=C\C(C)C(O)C(C)C(O)C(C)C(OC(C)=O)C1C (stereo unspecified) | 3.1 | – | – | – | – | – | – |
| COC1/C=C/OC2(C)Oc3c(C)c(O)c4c(O)c(c(CN5CCNCC5)cc4c3C2=O)NC(=O)/C(C)=C\C=C\C(C)C(O)C(C)C(O)C(C)C(OC(C)=O)C1C (stereo unspecified) | 1.76 | 2.84 | 2.38 | 0.003 | 2.52 | – | IC50 (DNA polymerase beta): 0.0042 M l-1; IC50 (Gag-Pol polyprotein): 0.00145 M l-1 |
| COC1/C=C/OC2(C)Oc3c(C)c(O)c4c(O)c(c(/C=N/N5CCCCCCCCCCCCCCC5)cc4c3C2=O)NC(=O)/C(C)=C\C=C\C(C)C(O)C(C)C(O)C(C)C(OC(C)=O)C1C (stereo in doubt; 18) [listing 1 of 2 here] | 6.05 | – | – | 0.000025 | – | 6.5 | IC50 (DNA polymerase beta; read-out: IC50): 22 µM |
| COC1/C=C/OC2(C)Oc3c(C)c(O)c4c(O)c(c(/C=N/NC5CCCCCCCCCCCCCC5)cc4c3C2=O)NC(=O)/C(C)=C\C=C\C(C)C(O)C(C)C(O)C(C)C(OC(C)=O)C1C (stereo unspecified) | 6.78 | 6.07 | 4.82 | 0.0000115 | 4.94 | 0.85 | IC50 (DNA polymerase beta; read-out: IC50): 15 µM |
| COC1/C=C/OC2(C)Oc3c(C)c(O)c4c(O)c(c(O)cc4c3C2=O)NC(=O)/C(C)=C\C=C\C(C)C(O)C(C)C(O)C(C)C(OC(C)=O)C1C (stereo unspecified) | 0.11 | 2.64 | 2.64 | 0.00023 | 2.64 | 13 | IC50 (DNA polymerase beta): 0.00037 M l-1 |
| CCCCCCCCN(CCCCCCCC)/N=C/c1cc2c3c4c(C)c(O)c2c(O)c1NC(=O)/C(C)=C\C=C\C(C)C(O)C(C)C(O)C(C)C(OC(C)=O)C(C)C(OC)/C=C/OC(C)(O4)C3=O (stereo in doubt; 35) | 3.6 | – | – | – | – | – | – |
| COC1/C=C/OC2(C)Oc3c(C)c(O)c4c(O)c(c(/C=N/N5CCCCCCCCCCCC5)cc4c3C2=O)NC(=O)/C(C)=C\C=C\C(C)C(O)C(C)C(O)C(C)C(OC(C)=O)C1C (stereo in doubt; 30) | – | – | – | – | – | – | logP [1]: 4.65 |
| COC1/C=C/OC2(C)Oc3c(C)c(O)c4c(O)c(c(/C=N/Nc5ccc([N+](=O)[O-])cc5[N+](=O)[O-])cc4c3C2=O)NC(=O)/C(C)=C\C=C\C(C)C(O)C(C)C(O)C(C)C(OC(C)=O)C1C (stereo unspecified) | 3.81 | 5.26 | 4.3 | 0.000045 | 4.35 | 5.4 | IC50 (DNA polymerase beta; read-out: IC50): 50 µM |
| COC1/C=C/OC2(C)Oc3c(C)c(O)c4c(O)c(c(/C=N/N5CCCCCCCC5)cc4c3C2=O)NC(=O)/C(C)=C\C=C\C(C)C(O)C(C)C(O)C(C)C(OC(C)=O)C1C (stereo unspecified) | 3.45 | – | – | – | – | – | – |
| COC1/C=C/OC2(C)Oc3c(C)c(O)c4c(O)c(c(/C=N/N5CCN(C)CC5)cc4c3C2=O)NC(=O)/C(C)=C\C=C\C(C)C(O)C(C)C(O)C(C)C(OC(C)=O)C1C (stereo unspecified) | – | – | – | 0.00034 | – | 42 | IC50 (DNA polymerase beta): 0.00015 M l-1 |
| COC1/C=C/OC2(C)Oc3c(C)c(O)c4c(O)c(c(/C=N/N5CCCCC5)cc4c3C2=O)NC(=O)/C(C)=C\C=C\C(C)C(O)C(C)C(O)C(C)C(OC(C)=O)C1C (stereo unspecified) | 2.35 | – | – | – | – | – | – |
| CCCCCCCCN(CCCCCCCC)/N=C/c1cc2c3c4c(C)c(O)c2c(O)c1NC(=O)/C(C)=C\C=C\C(C)C(O)C(C)C(O)C(C)C(OC(C)=O)C(C)C(OC)/C=C/OC(C)(O4)C3=O (stereo in doubt; 8) [listing 1 of 2 here] | – | 5.49 | 5.13 | – | 4.62 | – | – |
| COC1/C=C/OC2(C)Oc3c(C)c(O)c4c(O)c(c(/C=N/N5CCN(Cc6ccccc6)CC5)cc4c3C2=O)NC(=O)/C(C)=C\C=C\C(C)C(O)C(C)C(O)C(C)C(OC(C)=O)C1C (stereo unspecified) | 3.36 | – | – | – | – | – | – |
| CCCCCCCCN(CCCCCCCC)/N=C/c1cc2c3c4c(C)c(O)c2c(O)c1NC(=O)/C(C)=C\C=C\C(C)C(O)C(C)C(O)C(C)C(OC(C)=O)C(C)C(OC)/C=C/OC(C)(O4)C3=O (stereo in doubt; 8) [listing 2 of 2 here] | – | – | – | 0.000024 | – | 3.2 | IC50 (DNA polymerase beta; read-out: IC50): 7.4 µM; logP [1]: 3.62 |
| COC1/C=C/OC2(C)Oc3c(C)c(O)c4c(O)c(c(/C=N/N5CCCCCCCCCCCCCCC5)cc4c3C2=O)NC(=O)/C(C)=C\C=C\C(C)C(O)C(C)C(O)C(C)C(OC(C)=O)C1C (stereo in doubt; 18) [listing 2 of 2 here] | – | 5.19 | 4.66 | – | 4.6 | – | – |
| COC1/C=C/OC2(C)Oc3c(C)c(O)c4c(O)c(c(/C=N/N5C(C)CC(Cc6ccccc6)CC5C)cc4c3C2=O)NC(=O)/C(C)=C\C=C\C(C)C(O)C(C)C(O)C(C)C(OC(C)=O)C1C (stereo unspecified) | 6.3 | – | – | – | – | – | – |
| CCCCN(CCCC)/N=C/c1cc2c3c4c(C)c(O)c2c(O)c1NC(=O)/C(C)=C\C=C\C(C)C(O)C(C)C(O)C(C)C(OC(C)=O)C(C)C(OC)/C=C/OC(C)(O4)C3=O (stereo unspecified) | 3.66 | – | – | – | – | – | – |
| COC1/C=C/OC2(C)Oc3c(C)c(O)c4c(O)c(c(/C=N/N5CCCCCC5)cc4c3C2=O)NC(=O)/C(C)=C\C=C\C(C)C(O)C(C)C(O)C(C)C(OC(C)=O)C1C (stereo unspecified) | 2.75 | – | – | – | – | – | – |
| COC1/C=C/OC2(C)Oc3c(C)c(O)c4c(O)c(c(/C=N/N5CCCCCCCCCCCCCCC5)cc4c3C2=O)NC(=O)/C(C)=C\C=C\C(C)C(O)C(C)C(O)C(C)C(OC(C)=O)C1C (stereo in doubt; 31) | – | – | – | – | – | – | logP [1]: 5.55 |

Reference: ChEMBL document CHEMBL1121400, “Quantitative structure--activity correlations of rifamycins as inhibitors of viral RNA-directed DNA polymerase and mammalian alpha and beta DNA polymerases” (J Med Chem, 1980)
